Published values collected from several papers.
Each line is one published result; the experiments were not run side by side.
Target: MAP kinase-interacting serine/threonine-protein kinase 1 (MKNK1, Homo sapiens, UniProt Q9BUB5)

For `CS(=O)(=O)c1cc(C2(NC(=O)c3cncc4c3cnn4-c3ccc(F)cc3)CC2)ccn1`, the remaining binding was 47% (cell-free assay; competition with immobilised ligand; 1 µM).
`O=C(NCCCN1CCOCC1)c1ccc(Nc2nccc(-c3cc4ccccc4s3)n2)cc1` gave a remaining binding of 43% (binding; competition with immobilised ligand; 1 µM).
The remaining binding of `COc1ccnn2ncc(-c3ccnc(N(C)C)n3)c12` is reported as 95% (binding; 1 µM).
For `O=C(c1ccc(Nc2nccc(-c3cc4ccccc4s3)n2)cc1)N1CCC(N2CCCC2)CC1`, the remaining binding was 18% (binding; competition with immobilised ligand; 1 µM).
The remaining binding of `CC(=O)C1=C(C)N(c2cccc(C(F)(F)F)c2)C(=O)N[C@@H]1c1ccc(C#N)nc1` is reported as 100% (cell-free assay; competition with immobilised ligand; 1 µM).
For `CN(C)c1ncc(F)c(-c2cnn3ncccc23)n1`, the remaining binding was 62% (binding; 1 µM).
For `C=CC(=O)N1CCC(C(=O)NCC(=O)N2CCN(c3nc(-c4cnc(N)nc4C(F)F)nc(N4CCOCC4)n3)CC2)CC1`, the remaining binding was 83% (binding; competition with immobilised ligand; 1 µM).
`CCN1CCN(Cc2ccc(C(=O)Nc3ccc(C)c(Oc4ccc5c(c4)CC(=O)N5)c3)cc2C(F)(F)F)CC1` gave a remaining binding of 100% (binding; competition with immobilised ligand; 1 µM).
With `F[C@@H]1CCN(c2nccc(-c3cnn4ncccc34)n2)C1` the remaining binding was 100% (binding; 1 µM).
For `C[C@@H]1CN(c2ccc3ncc(-c4ccc5[nH]nc(C6CC6)c5c4)n3n2)C[C@H](C)O1`, the remaining binding was 94% (binding; competition with immobilised ligand; 0.5 µM).
`C[C@@H](c1ccc(-n2cnc3c(N)ncnc32)cc1)N1CCc2nn(C)c(Cc3ccccc3)c2C1=O` has a remaining binding of 58% (binding; competition with immobilised ligand; 0.1 µM).
The remaining binding of `COc1ncc2cc3ccccc3nc2c1C#N` is reported as 96% (cell-free assay; competition with immobilised ligand; 5 µM).
With `CN(c1nccc(-c2cnn3ncccc23)n1)C1CC1` the remaining binding was 98% (binding; 1 µM).
The remaining binding of `O=C(NCC1CCOCC1)c1n[nH]cc1NC(=O)c1c(F)cccc1F` is reported as 88% (binding; competition with immobilised ligand; 1 µM).
The remaining binding of `CO[C@@H](C)c1c(Nc2ccc([C@H](N(C)C(=O)C3CCS(=O)(=O)CC3)C(F)(F)F)cc2)cnc2cc(Cl)nn12` is reported as 100% (cell-free assay; competition with immobilised ligand; 1 µM).
For `COc1cnc(Nc2cccc(S(N)(=O)=O)c2)nc1N1CCN(c2ccccc2)CC1`, the remaining binding was 83% (binding; competition with immobilised ligand; 1 µM).
`O=C(c1ccc(Nc2ncc(Cl)c(-c3ccc(Cl)s3)n2)cc1)N1CCC(N2CCCC2)CC1` gave a remaining binding of 45% (binding; competition with immobilised ligand; 1 µM).
`Cc1nc(Cc2cccc(C(F)(F)F)c2)sc1-c1ccc(C(N)=O)nc1` has a remaining binding of 100% (cell-free assay; competition with immobilised ligand; 1 µM).
For `N[C@@H]1CCN(c2nccc(-c3cnn4ncccc34)n2)C1`, the remaining binding was 68% (binding; 1 µM).
The remaining binding of `CC(=O)N1CCC(c2ccc(C(=O)NC(=N)N)cc2C(F)(F)F)CC1` is reported as 100% (cell-free assay; competition with immobilised ligand; 1 µM).
With `C[C@H]1CCN(c2nccc(-c3cnn4ncccc34)n2)C1` the remaining binding was 59% (binding; 1 µM).
The remaining binding of `Cc1cc(C)c(-n2ccn3nc(-c4cccnc4)cc23)cc1NC(=O)c1cc(C#N)cc(S(F)(F)(F)(F)F)c1` is reported as 83.8% (cell-free assay; competition with immobilised ligand; 0.1 µM).
`Nc1ncc2c(n1)-c1c([nH]c3ccc(C#CC4CC4)cc13)CCCC2` has a remaining binding of 86% (binding; competition with immobilised ligand; 1 µM).
`CCS(=O)(=O)c1cc2cc(C[C@@](O)(CC(C)(C)c3ccc(F)cc3C(N)=O)C(F)(F)F)[nH]c2cn1` gave a remaining binding of 46% (cell-free assay; competition with immobilised ligand; 1 µM).
`FC(F)(F)Oc1cccc(-c2cnc3ccc(-c4ccncc4)nn23)c1` has a remaining binding of 71% (cell-free assay; competition with immobilised ligand; 5 µM).
